Test results published in ChEMBL document CHEMBL3271968, “Novel bis(benzamidino) compounds with an aromatic central link. Inhibitors of thrombin, pancreatic kallikrein, trypsin, and complement” (J Med Chem, 1976).
Active and inactive are the calls of the source. The calls are words filed in the database; no cut-off is given here.

Key:
Cavia porcellus [1] = species: Cavia porcellus; experiment: Inhibition of guinea pig complement-mediated immune lysis of sheep red blood cells at 30 uM after 12 mins
Outline: (§1)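 Inhibitor in Tris/Mg/Ca/NaCl/gelatin buffer was preincubated 15 min at 37° with guinea pig complement (1:100 of 200 CH50/ml). Sheep erythrocytes (10^9/ml) presensitized with rabbit hemolysin (1:800) were added, and tubes incubated 12 min at 37°. Cold citrate-saline stopped lysis. Hemoglobin at 524 nm was converted to % inhibition via a complement standard curve, corrected for inhibitor lysis, in duplicate.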

Cavia porcellus [2] = species: Cavia porcellus; experiment: Inhibition of guinea pig complement-mediated immune lysis of sheep red blood cells at 10 uM after 12 mins; outline: as §1
Prothrombin (Bos taurus) = Prothrombin (Bos taurus) (UniProt P00735); experiment: Inhibition of bovine thrombin-mediated blood clotting formation in presence of human fibrinogen
Prothrombin [3] = target: T1, Prothrombin (Bos taurus, UniProt P00735); experiment: Inhibition of amidase activity of bovine thrombin using BANA as substrate after 15 to 40 mins
Glandular kallikrein [4] = target: T2, Glandular kallikrein (Sus scrofa, UniProt P00752); experiment: Inhibition of porcine pancreatic kallikrein using BANA as substrate after 15 to 180 mins
T2 sequence (P00752 whole entry): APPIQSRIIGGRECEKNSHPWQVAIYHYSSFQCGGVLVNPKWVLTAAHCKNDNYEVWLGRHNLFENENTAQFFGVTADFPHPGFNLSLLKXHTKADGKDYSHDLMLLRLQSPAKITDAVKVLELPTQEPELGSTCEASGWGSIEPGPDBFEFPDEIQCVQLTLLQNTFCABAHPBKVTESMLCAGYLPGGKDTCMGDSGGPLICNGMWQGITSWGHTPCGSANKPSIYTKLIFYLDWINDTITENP
Outline: (§2)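 Porcine pancreatic kallikrein (635 Frey units/mg) amidase assay, pH 8.1, 37°, 15-180 min. […] Ki came from Dixon plots at two substrate concentrations. Means ± SD, n = 3.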

[5] = Inhibition of bovine trypsin using BANA as substrate after 15 to 30 mins; design: species or system Bos taurus
Plasma [6] = experiment: Anticoagulant activity in human plasma assessed as partial thromboplastin time at 10 uM (reference value: 59 +/- 2.6 secs); type: functional
Plasma [7] = experiment: Anticoagulant activity in human plasma assessed as partial thromboplastin time at 5 uM (reference value: 59 +/- 2.6 secs); type: functional
Prothrombin [8] = target: T1, Prothrombin; experiment: Inhibition of amidase activity of bovine thrombin using BPVANA as substrate after 15 to 40 mins
Glandular kallikrein [9] = target: T2, Glandular kallikrein; experiment: Inhibition of porcine pancreatic kallikrein using BPPANA as substrate after 15 to 180 mins; outline: as §2
Plasma [10] = experiment: Anticoagulant activity in human plasma assessed as partial thromboplastin time at 0.1 mM (reference value: 59 +/- 2.6 secs); type: functional
Cavia porcellus [11] = species: Cavia porcellus; experiment: Inhibition of guinea pig complement-mediated immune lysis of sheep red blood cells at 0.1 mM after 12 mins; outline: as §1
Rattus norvegicus = experiment: Anticoagulant activity in Wistar rat plasma assessed as activation of partial thromboplastin time at 1.9 mg/kg, iv; type: functional, organism-based; design: dose 1.9 mg/kg
Outline: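 Female Wistar rats (about 300 g), anesthetized with sodium pentobarbital 25 mg/kg sc, received inhibitor at 1.9 mg/kg iv. Post-injection plasma was separated by centrifugation. 0.1 ml was mixed with Celite suspension, saline and partial thromboplastin, agitated 3 min at 37°, recalcified with 0.02 M CaCl2, and activated PTT clotting time recorded.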

inhibition (Cavia porcellus [1]) [%]	inhibition (Cavia porcellus [2]) [%]	IC50 (Prothrombin (Bos taurus)) [µM]	Ki (Prothrombin [3]) [µM]	Ki (Glandular kallikrein [4]) [µM]	Ki [5] [µM]	Ki (Prothrombin [8]) [µM]	Ki (Glandular kallikrein [9]) [µM]	inhibition (Cavia porcellus [11]) [%]	SMILES	APTT (Plasma [6]) [s]	APTT (Plasma [7]) [s]	APTT (Plasma [10]) [s]	Activity (Rattus norvegicus)
47	36.6	72	5.1	5.5	5.9	–	–	–	N=C(N)c1cccc(OCc2ccc3cc(COc4cccc(C(=N)N)c4)ccc3c2)c1	–	–	–	–
> 50	26.9	–	–	–	–	–	–	–	N=C(N)c1ccc(OCCCCCOc2ccc(C(=N)N)cc2I)c(I)c1	–	–	–	–
–	–	–	6	9.7	3.2	–	–	–	N=C(N)c1ccc(COc2ccc3cc(OCc4ccc(C(=N)N)cc4)ccc3c2)cc1	–	–	–	–
29.8	0	1	–	–	2.3	0.11	0.61	–	Cl.N=C(N)c1ccc(OCc2ccc(COc3ccc(C(=N)N)cc3I)cc2)c(I)c1	92	80	–	–
–	–	4	1.67	1.76	4.01	–	–	–	Cl.N=C(N)c1cccc(OCc2cccc(-c3cccc(COc4cccc(C(=N)N)c4)c3)c2)c1	93	73	–	–
14	5.6	13	5	5.8	6.1	–	–	19.1	Cl.N=C(N)c1cccc(OCc2ccc(COc3cccc(C(=N)N)c3)cc2)c1	122	80	391	–
–	–	0.73	–	1.6	1.4	0.57	–	–	Cl.N=C(N)c1ccc(OCc2cccc(-c3cccc(COc4ccc(C(=N)N)cc4)c3)c2)cc1	83	72	412	–
0	0	–	–	8.6	2.8	–	–	0	Cl.N=C(N)c1ccc(COc2cccc3c(OCc4ccc(C(=N)N)cc4)cccc23)cc1	61	60	141	–
10.8	2.9	–	6.6	2.5	1.9	–	–	–	Cl.N=C(N)c1ccc(OCc2ccc(COc3ccc(C(=N)N)cc3)c3ccccc23)cc1	71	64	203	–
> 50	11	30	2.4	5.5	3.2	–	–	> 50	Cl.N=C(N)c1cccc(COc2ccc3cc(OCc4cccc(C(=N)N)c4)ccc3c2)c1	72	61	277	–
28.5	20.8	–	–	–	–	–	–	> 50	N=C(N)c1ccc(OCCCCCOc2ccc(C(=N)N)cc2Br)c(Br)c1	–	–	–	–
15.3	5.6	15	5.2	1.04	1.8	–	–	> 50	Cl.N=C(N)c1ccc(OCc2cc(COc3ccc(C(=N)N)cc3)c3ccccc3c2)cc1	67	62	147	–
26.9	6.3	–	–	–	–	–	–	19.1	N=C(N)c1ccc(OCCCOc2ccc(C(=N)N)cc2Br)c(Br)c1	–	–	–	–
> 50	50	–	–	–	–	–	–	> 50	CC[n+]1c(-c2ccccc2)c2cc(NN=Nc3cccc(C(=N)N)c3)ccc2c2ccc(NN=Nc3cccc(C(=N)N)c3)cc21	–	–	–	–
–	–	–	–	0.71	1.1	0.16	–	–	Cl.N=C(N)c1ccc(OCc2ccc(COc3ccc(C(=N)N)cc3Br)cc2)c(Br)c1	110	96	258	–
32.6	0	–	1.2	–	0.67	–	0.031	> 50	Cl.N=C(N)c1ccc(OCc2cccc(COc3ccc(C(=N)N)cc3I)c2)c(I)c1	70	64	369	–
0	0	17	3.4	11.4	1.3	–	–	25.9	Cl.N=C(N)c1ccc(OCc2ccc(COc3ccc(C(=N)N)cc3)cc2)cc1	176	147	725	inactive
8.9	0	–	–	2.2	0.42	–	–	39	Cl.N=C(N)c1cccc(COc2cccc3c(OCc4cccc(C(=N)N)c4)cccc23)c1	75	65	–	–
> 50	5.9	8	1.5	5.2	1.3	–	–	> 50	Cl.N=C(N)c1ccc(OCc2c(Cl)c(Cl)c(Cl)c(COc3ccc(C(=N)N)cc3)c2Cl)cc1	76	62	–	–
37.4	12.8	20	4.9	2.8	1.8	–	–	> 50	Cl.N=C(N)c1ccc(COc2ccc3ccc(OCc4ccc(C(=N)N)cc4)cc3c2)cc1	66	63	–	–
10.3	0	25	4.8	6.7	3.5	–	–	24.9	Cl.N=C(N)c1ccc(OCc2cccc(COc3ccc(C(=N)N)cc3)c2)cc1	117	87	–	–
> 50	0	–	6.7	3.4	1.2	–	–	–	N=C(N)c1ccc(OCc2c(Cl)c(Cl)c(COc3ccc(C(=N)N)cc3)c(Cl)c2Cl)cc1	–	–	–	–
–	–	10	–	2.2	0.25	0.27	–	–	Cl.N=C(N)c1ccc(OCc2cccc(-c3cccc(COc4ccc(C(=N)N)cc4Br)c3)c2)c(Br)c1	–	62	–	–
13.7	0	6.5	4.6	3.4	3.2	–	–	34	Cl.N=C(N)c1cccc(OCc2cccc(COc3cccc(C(=N)N)c3)c2)c1	112	92	714	–
